The source of these data is ChEMBL document CHEMBL2086372 (ACS Med Chem Lett, 2012).

The test system of data set [1] is Mus musculus. As to the kind of experiment: Effect on morphine-dependence in CD1 mouse assessed as decrease in naloxone-precipitated teeth chatter at 0.05 mg/kg, ip administered chronically 15 mins prior to each morphine challenge relative to vehicle-treated control. Type of data set: functional, organism-based. More on the design: dose 0.05 mg/kg. Summed up: (§1)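 Acquisition of morphine dependence in mice, tested with repeated ip dosing (racemate 0.05 mg/kg, enantiomers 0.025 mg/kg). Withdrawal was precipitated by naloxone. Scored signs were jumping frequency and somatic signs (rearing, forepaw tremors, teeth chatter). Groups were compared with vehicle and with the morphine group.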

Data set [2] is described as follows: Permeability of the compound at 10 uM after 4 hrs by PAMPA assay. The format is ADME. On the technique in general: In PAMPA a lipid-coated filter parts donor from acceptor wells.
Data set [3] relates to Mus musculus. As to the kind of experiment: Effect on morphine-dependence in CD1 mouse assessed as decrease in naloxone-precipitated jumping at 0.05 mg/kg, ip administered acutely 15 mins prior to naloxone challenge relative to vehicle-treated control. The format is functional, organism-based. Further details: dose 0.05 mg/kg. The method in brief:
(§2)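 Expression of morphine dependence in mice, tested with a single acute ip dose (racemate 0.05 mg/kg, enantiomers 0.025 mg/kg). Withdrawal was precipitated by naloxone in control and morphine-treated mice. Scored signs were jumping frequency and somatic signs (rearing, forepaw tremors, teeth chatter). Groups were compared with vehicle and with the morphine group.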

Data set [4] has as its system Mus musculus. As to the kind of experiment: Effect on morphine-dependence in CD1 mouse assessed as decrease in naloxone-precipitated forepaw tremors at 0.05 mg/kg, ip administered acutely 15 mins prior to naloxone challenge relative to vehicle-treated control. Type of data set: functional, organism-based. More on the design: dose 0.05 mg/kg. The method in brief:
as §2

Data set [5] concerns the target T1, 5-hydroxytryptamine receptor 1A (Homo sapiens, UniProt P08908).
T1 sequence (P08908 whole entry): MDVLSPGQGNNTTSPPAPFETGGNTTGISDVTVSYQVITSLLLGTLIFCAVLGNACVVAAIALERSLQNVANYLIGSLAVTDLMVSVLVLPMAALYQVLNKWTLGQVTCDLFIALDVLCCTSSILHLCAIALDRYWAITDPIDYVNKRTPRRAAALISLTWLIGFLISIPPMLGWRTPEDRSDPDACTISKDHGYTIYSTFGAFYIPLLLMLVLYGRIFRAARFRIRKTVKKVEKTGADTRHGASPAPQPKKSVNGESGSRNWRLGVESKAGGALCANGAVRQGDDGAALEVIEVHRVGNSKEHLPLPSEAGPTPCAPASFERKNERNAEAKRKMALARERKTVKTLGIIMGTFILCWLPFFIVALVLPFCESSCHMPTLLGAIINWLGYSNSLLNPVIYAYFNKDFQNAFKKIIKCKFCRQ
As to the kind of experiment: Displacement of [3H]8-OH-DPAT from human 5HT1A receptor expressed in HeLa cells after 30 mins. The format is cell-based. Summed up:
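pKi is derived from displacement of [3H]-8-OH-DPAT binding at human cloned 5-HT1A receptor. Values are means ± SEMs of 3–6 separate experiments.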

The test system of data set [6] is Mus musculus. As to the kind of experiment: Effect on morphine-dependence in CD1 mouse assessed as decrease in naloxone-precipitated rearing at 0.05 mg/kg, ip administered chronically 15 mins prior to each morphine challenge relative to vehicle-treated control. The format is functional, organism-based. More on the design: dose 0.05 mg/kg. The method in brief: as §1

Data set [7] concerns Mus musculus. As to the kind of experiment: Effect on morphine-dependence in CD1 mouse assessed as decrease in naloxone-precipitated jumping at 0.05 mg/kg, ip administered chronically 15 mins prior to each morphine challenge relative to vehicle-treated control. Type of data set: functional, organism-based. More on the design: dose 0.05 mg/kg. The method in brief: as §1
Data set [8] is described as follows: Aqueous solubility of the compound after 1 hr at pH 7.4. The format is physicochemical. The conditions noted are these: buffer, pH 7.4, 1 h.
In data set [9] the target is T2, Alpha-2C adrenergic receptor (Homo sapiens) (UniProt P18825).
T2 sequence (whole entry): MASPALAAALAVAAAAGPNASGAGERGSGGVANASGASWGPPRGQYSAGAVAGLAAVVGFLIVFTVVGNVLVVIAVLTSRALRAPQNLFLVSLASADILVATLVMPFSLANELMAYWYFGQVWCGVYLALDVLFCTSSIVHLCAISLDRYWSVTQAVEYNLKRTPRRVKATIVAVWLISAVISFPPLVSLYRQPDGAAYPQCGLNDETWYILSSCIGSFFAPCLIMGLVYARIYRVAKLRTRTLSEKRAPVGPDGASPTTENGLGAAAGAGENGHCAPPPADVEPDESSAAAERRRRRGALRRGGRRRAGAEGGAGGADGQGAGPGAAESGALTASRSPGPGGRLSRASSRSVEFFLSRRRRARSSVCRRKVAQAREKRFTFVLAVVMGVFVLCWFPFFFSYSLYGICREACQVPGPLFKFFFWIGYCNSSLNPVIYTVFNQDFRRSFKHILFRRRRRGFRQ
The data set can be described thus: Agonist activity at human alpha2C adrenoceptor expressed in CHO cells assessed as extracellular acidification measured after 4 mins by cytosensor microphysiometric analysis relative to control. The format is functional, cell-based. Summed up:
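Binding and functional assays run on CHO cells expressing recombinant human α2-AR subtypes. Functional read-outs are agonist potency (pEC50) with intrinsic activity (ia), or antagonist pKb. Affinity is reported as pKi. Values are means ± SEMs of 3–6 separate experiments.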

Data set [10] deals with Mus musculus. As to the kind of experiment: Effect on morphine-dependence in CD1 mouse assessed as decrease in naloxone-precipitated forepaw tremors at 0.05 mg/kg, ip administered chronically 15 mins prior to each morphine challenge relative to vehicle-treated control. The format is functional, organism-based. More on the design: dose 0.05 mg/kg. Summed up:
as §1

Data set [11] deals with Mus musculus. As to the kind of experiment: Effect on morphine-dependence in CD1 mouse assessed as decrease in naloxone-precipitated rearing at 0.05 mg/kg, ip administered acutely 15 mins prior to naloxone challenge relative to vehicle-treated control. Type of data set: functional, organism-based. More on the design: dose 0.05 mg/kg. The method in brief:
as §2

Data set [12] relates to Mus musculus. As to the kind of experiment: Antidepressant activity in CD1 mouse assessed as decrease in immobility time at 0.05 mg/kg, ip after 15 mins by forced swim test relative to vehicle-treated control. Further details: dose 0.05 mg/kg. The format is functional, organism-based. The method in brief: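 Mouse forced swimming test with immobility time as the read-out. Single ip doses were 0.012, 0.025, 0.05, 0.2 or 0.5 mg/kg, with fluoxetine 20 mg/kg ip as reference. Results are compared against vehicle-treated mice and given as means ± SEMs of 8–9 animals.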

The test system of data set [13] is Mus musculus. The data set can be described thus: Effect on morphine-dependence in CD1 mouse assessed as decrease in naloxone-precipitated teeth chatter at 0.05 mg/kg, ip administered acutely 15 mins prior to naloxone challenge relative to vehicle-treated control. The format is functional, organism-based. More on the design: dose 0.05 mg/kg. The method in brief:
as §2

Each structure is given as a SMILES string. pKi: −log10 of the molar value. Activity calls are given as the source filed them. No cut-off for these calls is given here.

For orientation: pKi means −log10 of the Ki, conventionally taken in molar units. Lower therefore signals a large Ki.

Take `CC(Oc1ccccc1CC1CC1)C1=NCCN1` (racemic) [CYCLOMETHYLINE]: the result in the data set on Mus musculus [1], with Mus musculus [3], in the data set with Mus musculus [4], in the data set with Mus musculus [6], in the data set on Mus musculus [7] and with Mus musculus [10] was Active. In addition, the outcome with Mus musculus [11], with Mus musculus [12] and in the data set with Mus musculus [13] was Active. The permeability entry in data set [2] was “permeable”. In data set [5], the pKi was 7.98. Also, in data set [8], the solubility result is “soluble”. Moreover, the Intrinsic activity in data set [9] is 0.8.
